# In the library only some 3.7% were active in any assay of this set; here they are far more common.
# FXN GAA850 act: FXN promoter activators, primary screen, cell-based, luciferase luminescence, HEK293 lucGAA850; activation, % at 6 µM; 360,000 tested, 0.56% active; HEK293 lucGAA850 FXN promoter luciferase reporter, 24 h; percent of 10 µM SAHA response; AID 540364, 2011;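 active means activation above the average of all compounds screened plus 3 SD, cutoff fixed separately per campaign, cut at about 7.5% in these data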;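 further: 0% = DMSO wells and 100% = 10 µM SAHA wells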
# SR-BI DiI inh: inhibitors of SR-BI mediated HDL lipid uptake, primary screen, ldlA[mSR-BI] cells, fluorescence, single point. ldlA[mSR-BI] CHO cells, DiI-HDL uptake fluorescence, 3 h. inhibition, % at 12.5 µM. 320,000 tested, 0.96% active. AID 488896, 2010;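 active means mean replicate inhibition of at least 70% and a set share of replicates each scoring 70 or more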;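 further: 0% = median of neutral control wells and 100% = median of positive control wells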
# SR-BI uptake up: activators of SR-BI mediated DiI-HDL uptake, primary screen, ldlA[mSR-BI] CHO cells, DiI fluorescence; 3 h; 100 = double the neutral-control signal; 320,000 tested, 0.096% active; AID 504775, 2011; activation, % at 12.5 µM;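 active means mean replicate activation of at least 60% and every replicate at or above 60%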;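 further: 0% = median plate neutral-control signal and 100% = twice that signal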
#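 Material – SR-BI-overexpressing, LDLR-lacking CHO cells · Medium – BSA-supplemented, HEPES-buffered Ham's F12, pH 7.4 · Doses – single concentration · Times – compound with DiI-HDL co-incubation, 3 h at 37 °C · Measured by – bottom-read fluorescence, 550/595 nm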
# GASC-1 inh: inhibitors of GASC-1 histone demethylase, primary screen, biochemical, fluorescence, DELFIA europium | GST-JMJD2C(1-420) H3K9me3 demethylation | 330,000 tested, 0.069% active | Lysine-specific demethylase 4C (Homo sapiens), Q9H3R0 | AID 2099, 2009 | inhibition, % at 2.35 µM;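 active means more than half of a compound's replicate wells show inhibition beyond 50%, single wells judged on their own value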;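 further: signal counts dimethyl H3K9 product captured on neutravidin plate; 0% = median of DMSO wells and 100% = 0.3 times that DMSO median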
# AHR act: AHR activators, primary screen, cell-based, luminescence, luciferase reporter, human; AHR-responsive luciferase reporter cells; activation, % at 5 µM; 320,000 tested, 2.5% active; in the data active means activation above about 47%;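 further: 0% = vehicle wells and 100% = reference agonist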
# Target sequence (P35869 whole entry, looked up): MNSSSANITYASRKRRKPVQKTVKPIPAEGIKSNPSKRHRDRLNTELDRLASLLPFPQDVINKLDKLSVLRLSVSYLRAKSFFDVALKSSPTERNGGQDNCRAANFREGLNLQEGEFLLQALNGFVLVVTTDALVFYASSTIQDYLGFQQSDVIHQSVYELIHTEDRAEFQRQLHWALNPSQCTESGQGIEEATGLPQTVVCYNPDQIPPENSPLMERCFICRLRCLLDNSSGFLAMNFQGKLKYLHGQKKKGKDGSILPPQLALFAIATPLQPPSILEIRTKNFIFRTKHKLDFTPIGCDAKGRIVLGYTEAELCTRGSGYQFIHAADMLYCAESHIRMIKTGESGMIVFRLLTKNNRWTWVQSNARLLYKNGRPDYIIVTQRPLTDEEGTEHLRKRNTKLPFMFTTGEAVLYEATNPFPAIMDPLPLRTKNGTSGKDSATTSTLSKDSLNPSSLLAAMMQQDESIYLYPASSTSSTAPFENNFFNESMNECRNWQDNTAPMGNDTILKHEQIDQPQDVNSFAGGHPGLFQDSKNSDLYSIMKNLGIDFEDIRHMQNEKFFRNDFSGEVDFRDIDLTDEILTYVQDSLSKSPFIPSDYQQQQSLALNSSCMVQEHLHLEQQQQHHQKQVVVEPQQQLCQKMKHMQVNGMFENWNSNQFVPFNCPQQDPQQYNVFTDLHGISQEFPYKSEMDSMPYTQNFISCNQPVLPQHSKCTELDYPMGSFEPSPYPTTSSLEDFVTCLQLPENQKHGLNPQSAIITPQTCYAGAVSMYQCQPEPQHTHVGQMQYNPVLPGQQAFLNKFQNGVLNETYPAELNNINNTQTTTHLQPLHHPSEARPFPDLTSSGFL
# GAA30 counter: GAA30 FXN promoter activators, confirmation, counter-screen for GAA850 frataxin promoter activator project, cell-based, luminescence, HEK293, lucGAA30, triplicate; activation, % at 6 µM; HEK293 lucGAA30 FXN promoter luciferase, 24 h; DMSO = 0%, 5 µM ipriflavone = 100%; shares compounds with FXN GAA850 act; 1,900 tested, 66% active; AID 588350, 2011;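 active means mean activation above the mean of solvent-only control wells plus 3 SD, cut at about 22% in these data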;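 further: counterscreen of GAA850 promoter hits where activity marks nonselective or luminescence artifacts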
# FXN GAA850 conf: FXN GAA850 promoter activators in reporter cells, confirmation, cell-based, luminescence, HEK293 lucGAA850, triplicate; shares compounds with FXN GAA850 act; HEK293 lucGAA850 FXN promoter luciferase reporter, 24 h; 100% = activation by SAHA; activation, % at 6 µM; 1,900 tested, 86% active; AID 588351, 2011;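 active means mean activation above a set limit taken from the primary screen, cut at about 8% in these data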;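 further: 0% = DMSO wells and 100% = 10 µM SAHA wells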
# Starred values were filed as active, the others as inactive; . = not tested or not shown.
SMILES,FXN GAA850 act,SR-BI DiI inh,SR-BI uptake up,GASC-1 inh,AHR act,GAA30 counter,FXN GAA850 conf
O=c1sc(N2CCN(c3ccccc3F)CC2)nc2ccsc12,7.9*,28.4,-28.4,-1.1,-1.4,106.0*,40.2*
Cc1ccc(/C=N/Nc2cc(C)nc(N3CCOCC3)n2)cc1,1.6,-0.1,0.1,-5.7,13.2,.,.
Cc1ccn2cc(-c3ccc(O)c(O)c3)nc2c1,11.0*,6.9,-6.9,21.1,6.9,127.2*,47.7*
Cc1ccc(C(=O)Nc2cnc3ccccn3c2=O)cc1,8.3*,-15.5,15.5,-19.7,21.1,100.3*,30.8*
O=C(Cn1cc(SCc2ccccc2Cl)c2ccccc21)N1CCOCC1,9.9*,27.8,-27.8,-7.8,17.2,132.9*,42.9*
CCOC(=O)c1sc(N/N=C/c2ccccc2)nc1C,7.6*,9.9,-9.9,2.5,61.5*,134.2*,39.9*
COc1cc(C)c(NC(=O)C2CCN(S(=O)(=O)c3cccs3)CC2)cc1OC,1.4,-8.1,8.1,.,-0.2,.,.
Cc1cc(N2CCN(C(=O)c3ccco3)CC2)n2ncnc2n1,0.6,-8.7,8.7,12.3,2.7,.,.
COC(=O)c1ccc(N2C(=O)CC(N3CCN(C(=O)c4ccco4)CC3)C2=O)cc1 (stereo not given),11.5*,-11.5,11.5,-14.2,-1.6,16.3,8.2*
O=C(NC1=NCCS1)c1sc2ccccc2c1Cl,0.7,-6.3,6.3,-4.9,-0.7,.,.
C/C(=N\NC(=O)c1sccc1C)c1ccncc1,8.2*,7.5,-7.5,14.4,20.6,82.3*,32.0*
Cc1ccc(S(=O)(=O)N2C(=O)/C(=C3\SC(=S)NC3=O)c3ccccc32)cc1,.,.,.,-6.3,3.2,.,.
CC1Oc2ccccc2C=C1/C=N/Nc1ccc(C(=O)O)cc1 (stereo not given),10.2*,5.2,-5.2,-7.5,-0.2,97.4*,38.4*
Cc1ccc(NC(=S)N/N=C/c2ccc([N+](=O)[O-])s2)cc1,11.0*,-2.1,2.1,-2.6,9.8,-97.2,-29.0
CC1(C)CC(O)C(C)(C)N1O (stereo not given),3.0,-15.4,15.4,0.8,2.6,.,.
CCCCNc1nc2cccnc2s1,2.2,-21.4,21.4,3.8,0.0,.,.
CC(C)(C)n1nnnc1C(c1cccs1)N(Cc1ccc(Cl)cc1)CC1CCCO1 (stereo not given),7.8*,23.4,-23.4,-8.0,1.3,20.0,16.9*
COc1ccc(/C=C/C(=O)O)cc1S(=O)(=O)NC1CCS(=O)(=O)C1 (stereo not given),-1.1,-16.5,16.5,-0.3,-2.4,.,.
COc1ccc(-n2cc(-c3ccc(Cl)cc3)[nH]c2=S)cc1,5.0,23.9,-23.9,3.3,41.6,.,.
CCC(C)(C)NC(=O)CN(C(=O)CCC(=O)Nc1ccccn1)c1ccc2c(c1)OCO2,2.2,.,.,8.3,-8.7,.,.
CNC(=S)Nc1ccc(-c2nc3ccc(C)cc3s2)cc1,8.4*,69.4,-69.4,8.5,-5.3,114.3*,38.7*
Cc1cccc(Nc2nc3ccccc3n3nnnc23)c1,2.5,11.2,-11.2,-2.9,30.4,.,.
COc1ccc(S(=O)(=O)N2CCCCCC2)cc1C(=O)N(C)Cc1ccc(OC)c(OC)c1OC,2.1,29.3,-29.3,-8.2,-2.0,.,.
COc1ccc2c(c1)Cc1sc(NC(C)=O)nc1-2,8.2*,-10.5,10.5,18.5,-4.9,111.1*,31.9*
COc1ccccc1C(=O)Nc1ccc2c(c1)nc1n2CCSC1,8.0*,44.7,-44.7,3.2,12.3,98.1*,26.6*
CNC(=S)N/N=C/c1c(C)cccc1Cl,-1.5,13.5,-13.5,-0.2,-0.2,.,.
Cc1cc(C)c(C#N)c(SCc2nnc(-c3ccccc3[N+](=O)[O-])o2)n1,8.9*,11.7,-11.7,12.0,4.7,108.5*,40.8*
CCCCCC1C(C(=O)OCC)C(=O)NC1(C(=O)OCC)C(=O)OCC (stereo not given),0.8,-8.0,8.0,.,.,.,.

# Screening results from PubChem.
